In ChEMBL document CHEMBL1142348, “beta-N-Biaryl ether sulfonamide hydroxamates as potent gelatinase inhibitors: part 1. Design, synthesis, and lead identification” (Bioorg Med Chem Lett, 2008):
pIC50: −log10 of the molar value. Values after ≈ are worked out from the molar mass of the structure shown.

Columns and labels:
[1] = Selectivity ratio, IC50 for full length MMP2 to IC50 for catalytic domain MMP9
How it was run: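 Full-length MMP-2 and MMP-9 catalytic domain, each titrated for linear velocity, in 50 mM Hepes pH 7.4, 10 mM CaCl2, 0.05% Brij-35. Preincubated 1 h at room temperature with compound dilutions (final DMSO 0.04%). Eu/QSY7-quenched peptide substrate added for 15 min at room temperature; cleavage read as Eu fluorescence. Triplicate 16-point curves, nonlinear regression; ratio is MMP-2 IC50/MMP-9 IC50.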

[2] = biological target: T1, Matrix metalloproteinase-9 (Homo sapiens, UniProt P14780); test: Inhibition of MMP9 catalytic domain at 10 uM
T1 sequence (P14780 whole entry, the tested form may be a part): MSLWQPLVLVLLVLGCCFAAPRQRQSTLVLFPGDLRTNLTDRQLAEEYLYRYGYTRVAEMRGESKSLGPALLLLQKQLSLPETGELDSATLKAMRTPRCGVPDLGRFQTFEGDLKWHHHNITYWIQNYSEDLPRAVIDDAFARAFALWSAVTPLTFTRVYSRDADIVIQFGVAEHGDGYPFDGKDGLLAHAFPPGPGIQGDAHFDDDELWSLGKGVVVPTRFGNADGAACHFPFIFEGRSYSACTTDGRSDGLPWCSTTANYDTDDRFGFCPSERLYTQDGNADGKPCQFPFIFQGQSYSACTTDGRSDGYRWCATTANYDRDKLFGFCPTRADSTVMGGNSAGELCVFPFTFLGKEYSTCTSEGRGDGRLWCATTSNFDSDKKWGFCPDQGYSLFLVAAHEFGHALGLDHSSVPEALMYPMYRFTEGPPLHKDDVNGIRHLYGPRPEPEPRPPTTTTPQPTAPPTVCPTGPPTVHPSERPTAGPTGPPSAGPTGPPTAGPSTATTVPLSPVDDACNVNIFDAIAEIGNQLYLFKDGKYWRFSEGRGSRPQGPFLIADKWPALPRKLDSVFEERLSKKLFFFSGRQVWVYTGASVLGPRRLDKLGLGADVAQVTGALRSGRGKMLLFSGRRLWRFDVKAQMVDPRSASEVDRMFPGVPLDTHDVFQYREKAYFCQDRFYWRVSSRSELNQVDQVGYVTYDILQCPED

[3] = biological target: T2, 72 kDa type IV collagenase (Homo sapiens, UniProt P08253); test: Inhibition of full length MMP2 at 10 uM
Target sequence in this assay (P08253 110-660 limits assumed): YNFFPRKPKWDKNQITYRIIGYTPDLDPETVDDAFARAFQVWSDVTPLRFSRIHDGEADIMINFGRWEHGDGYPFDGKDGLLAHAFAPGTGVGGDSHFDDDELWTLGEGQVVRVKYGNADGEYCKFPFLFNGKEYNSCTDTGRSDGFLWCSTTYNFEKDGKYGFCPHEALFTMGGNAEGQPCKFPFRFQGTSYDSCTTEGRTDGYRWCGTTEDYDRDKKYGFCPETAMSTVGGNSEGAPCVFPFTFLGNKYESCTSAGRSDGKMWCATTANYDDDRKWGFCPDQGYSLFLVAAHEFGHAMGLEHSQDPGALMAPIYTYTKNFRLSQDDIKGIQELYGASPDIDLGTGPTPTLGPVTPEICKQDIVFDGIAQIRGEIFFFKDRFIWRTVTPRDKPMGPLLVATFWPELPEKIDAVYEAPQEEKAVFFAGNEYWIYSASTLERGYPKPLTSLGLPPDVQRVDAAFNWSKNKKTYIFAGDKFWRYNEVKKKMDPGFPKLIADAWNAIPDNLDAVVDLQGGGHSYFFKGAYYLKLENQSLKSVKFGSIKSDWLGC

[4] = AUC in rat at 0.5 mg/kg, iv; type: ADME, organism-based; set-up: dose 0.5 mg/kg, route intravenous; conditions: plasma
How it was run: (§1)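 Rats, n=4 per group, single intravenous dose of 0.5 mg/kg. Plasma Cmax was taken at t = 5 min. Apparent elimination half-life, AUC, steady-state volume of distribution and clearance were derived from the plasma profile. Values are means of the 4 animals.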

[5] = Half life in rat at 0.5 mg/kg, iv; type: ADME, organism-based; set-up: dose 0.5 mg/kg, route intravenous; conditions: in vivo; how it was run: as §1
[6] = Clearance in rat at 0.5 mg/kg, iv; type: ADME, organism-based; set-up: dose 0.5 mg/kg, route intravenous; conditions: in vivo; how it was run: as §1
[7] = Cmax in rat at 0.5 mg/kg, iv; type: ADME, organism-based; set-up: dose 0.5 mg/kg, route intravenous; conditions: in vivo; how it was run: as §1
[8] = Solubility in water at pH 2; type: physicochemical
[9] = Solubility in water at pH 7; type: physicochemical
[10] = Volume of distribution in rat at steady state at 0.5 mg/kg, iv; type: ADME, organism-based; set-up: dose 0.5 mg/kg, route intravenous; conditions: in vivo, read-out: Vdss; how it was run: as §1
[11] = biological target: T1, Matrix metalloproteinase-9; test: Inhibition of catalytic domain MMP9
How it was run: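 Peptide-cleavage FRET assay using MMP-1 and -9 catalytic domains or full-length MMP-2, each titrated to give linear velocity. Enzyme was preincubated with inhibitor for 1 h at room temperature in 50 mM Hepes pH 7.4, 10 mM CaCl2, 0.05% Brij-35, final DMSO 0.04%. Eu/QSY7-labelled peptide substrate was then added for 15 min at room temperature, and liberated Eu fluorescence was read.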

[12] = biological target: T3, Interstitial collagenase (Homo sapiens, UniProt P03956); test: Inhibition of catalytic domain MMP1
T3 sequence (P03956 whole entry): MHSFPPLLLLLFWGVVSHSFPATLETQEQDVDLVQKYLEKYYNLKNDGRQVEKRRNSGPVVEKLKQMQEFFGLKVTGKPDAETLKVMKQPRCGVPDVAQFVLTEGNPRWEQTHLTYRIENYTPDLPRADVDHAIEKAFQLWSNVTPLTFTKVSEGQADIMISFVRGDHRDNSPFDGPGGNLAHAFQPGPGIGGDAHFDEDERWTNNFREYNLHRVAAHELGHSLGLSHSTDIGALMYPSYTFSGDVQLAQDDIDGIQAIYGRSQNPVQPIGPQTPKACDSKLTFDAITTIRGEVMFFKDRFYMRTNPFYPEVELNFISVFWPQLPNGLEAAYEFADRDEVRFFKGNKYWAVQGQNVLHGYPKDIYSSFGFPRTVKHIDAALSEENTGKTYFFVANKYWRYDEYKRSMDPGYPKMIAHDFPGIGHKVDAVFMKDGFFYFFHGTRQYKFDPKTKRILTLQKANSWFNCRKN

[13] = biological target: T2, 72 kDa type IV collagenase; test: Inhibition of full length MMP2
Target sequence in this assay (P08253 whole entry): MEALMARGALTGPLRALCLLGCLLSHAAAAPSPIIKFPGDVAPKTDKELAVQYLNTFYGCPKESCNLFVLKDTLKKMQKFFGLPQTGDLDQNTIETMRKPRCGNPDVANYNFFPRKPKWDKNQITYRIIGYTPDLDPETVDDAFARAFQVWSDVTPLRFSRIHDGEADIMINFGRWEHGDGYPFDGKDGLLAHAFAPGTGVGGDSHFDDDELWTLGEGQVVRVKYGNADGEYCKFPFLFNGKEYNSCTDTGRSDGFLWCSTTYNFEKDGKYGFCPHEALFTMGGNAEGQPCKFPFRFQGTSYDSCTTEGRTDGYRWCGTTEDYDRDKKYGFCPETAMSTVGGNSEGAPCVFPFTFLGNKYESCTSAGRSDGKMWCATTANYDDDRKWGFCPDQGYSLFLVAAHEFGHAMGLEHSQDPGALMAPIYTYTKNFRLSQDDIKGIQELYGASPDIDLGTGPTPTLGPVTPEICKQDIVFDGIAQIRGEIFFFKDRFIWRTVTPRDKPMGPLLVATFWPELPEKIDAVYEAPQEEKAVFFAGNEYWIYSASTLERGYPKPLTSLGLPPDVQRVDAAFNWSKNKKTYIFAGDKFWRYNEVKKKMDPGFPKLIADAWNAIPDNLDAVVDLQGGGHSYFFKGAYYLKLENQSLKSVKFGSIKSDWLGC

[14] = Stability in human liver microsomes
[15] = Stability in rat liver microsomes

| Compound | Ratio IC50 [1] | pIC50 [11] | pIC50 [13] | other results |
| --- | --- | --- | --- | --- |
| CS(=O)(=O)N(C[C@H](O)C(=O)NO)c1ccc(C#Cc2ccc(Cl)cc2)cc1 | 1.2 |  |  |  |
| Cc1ccc(Oc2ccc(N(C[C@H](O)C(=O)O)S(C)(=O)=O)cc2)cc1 |  |  |  | inhibition [2]: < 10%; inhibition [3]: < 10% |
| Cc1ccc(Oc2ccc(N(C[C@H](O)C(=O)NO)S(C)(=O)=O)cc2)cc1 |  |  |  | AUC [4]: 180 ng·h/mL; half-life [5]: 25.8 min; clearance [6]: 47.5 mL/min/kg; Cmax [7]: 1300 nM; solubility [8]: < 5 µg/mL; solubility [9]: 28 µg/mL (≈ 73.6 µM); Vd [10]: 1.4 L/kg |
| CS(=O)(=O)N(C[C@H](O)C(=O)NO)c1ccc(OCc2ccc(F)cc2)cc1 | 0.5 | 5.32 | 5.64 | pIC50 [12]: < 5.00 |
| CS(=O)(=O)N(C[C@H](O)C(=O)NO)c1ccc(OCc2ccc(C(F)(F)F)cc2)cc1 | 1.9 | 5.83 | 5.54 | pIC50 [12]: < 5.00 |
| Cc1ccc(Oc2ccc(N(CCC(=O)NO)S(C)(=O)=O)cc2)cc1 |  | 8.18 | 7.21 | pIC50 [12]: < 5.00 |
| CO[C@@H](CN(c1ccc(Oc2ccc(C)cc2)cc1)S(C)(=O)=O)C(=O)NO |  | 8.42 | 7.44 |  |
| CS(=O)(=O)N(C[C@H](O)C(=O)NO)c1ccc(OCc2ccc(Cl)cc2)cc1 | 0.9 | 6.01 | 6.05 | pIC50 [12]: < 5.00 |
| CS(=O)(=O)N(C[C@H](O)C(=O)NO)c1ccc(S(=O)(=O)c2ccccc2)cc1 |  | < 5.00 | < 5.00 |  |
| COc1ccc(C#Cc2ccc(N(C[C@H](O)C(=O)NO)S(C)(=O)=O)cc2)cc1 | 0.4 |  | 7.49 | pIC50 [12]: < 5.00 |
| CS(=O)(=O)N(C[C@H](O)C(=O)NO)c1ccc(-c2ccccc2)cc1 |  |  |  | inhibition [2]: 79%; inhibition [3]: 87% |
| CS(=O)(=O)N(C[C@H](O)C(=O)NO)c1ccc(Oc2ccccc2)cc1 | 6.3 | 7.41 | 6.61 |  |
| Cc1ccc(C#Cc2ccc(N(C[C@H](O)C(=O)NO)S(C)(=O)=O)cc2)cc1 | 1.1 | 7.36 | 7.33 |  |
| CO[C@H](CN(c1ccc(Oc2ccc(C)cc2)cc1)S(C)(=O)=O)C(=O)NO |  | 7.89 |  |  |
| Cc1ccc(Oc2ccc(N(CC(C)(O)C(=O)NO)S(C)(=O)=O)cc2)cc1 (racemic) |  | 8.26 | 7.70 | AUC [4]: 220 ng·h/mL; half-life [5]: 43.2 min; half-life [14]: 103 min; pIC50 [12]: < 5.00; half-life [15]: 10 min; clearance [6]: 41.5 mL/min/kg; Cmax [7]: 1500 nM; solubility [8]: < 5 µg/mL; solubility [9]: 28 µg/mL (≈ 71 µM); Vd [10]: 1.5 L/kg |
| CC(C)C(=O)N(C[C@H](O)C(=O)NO)c1ccc(Oc2ccc(Cl)cc2)cc1 |  | 6.62 | 6.54 |  |
| Cc1ccc(Oc2ccc(N(CC(=O)NO)S(C)(=O)=O)cc2)cc1 |  | 7.51 | 7.14 |  |
| Cc1ccc(Sc2ccc(N(C[C@H](O)C(=O)NO)S(C)(=O)=O)cc2)cc1 | 5.5 | 7.27 | 6.53 |  |
| CS(=O)(=O)N(C[C@H](O)C(=O)NO)c1ccc(Sc2ccc(F)cc2)cc1 | 2.7 | 6.98 | 6.55 |  |
| CC(=O)N(C[C@H](O)C(=O)NO)c1ccc(Oc2ccc(Cl)cc2)cc1 |  | 6.03 | 5.90 |  |
| CS(=O)(=O)N(CC(=O)NO)c1ccc(Oc2ccccc2)cc1 |  | 6.42 | 6.83 | pIC50 [12]: < 5.00 |

Continued, in another order:

| Ratio IC50 [1] | pIC50 [11] | pIC50 [13] | Compound | other results |
| --- | --- | --- | --- | --- |
| 7.4 |  |  | CS(=O)(=O)N(C[C@H](O)C(=O)NO)c1ccc(Oc2ccc(Cl)cc2)cc1 |  |
| 6.3 |  |  | Cc1ccc(Oc2ccc(N(C[C@H](O)C(=O)NO)S(=O)(=O)Cc3ccccc3)cc2)cc1 |  |
| 4.1 |  |  | CCCS(=O)(=O)N(C[C@H](O)C(=O)NO)c1ccc(Oc2ccc(C)cc2)cc1 |  |
| 6.4 |  |  | Cc1ccc(Oc2ccc(N(C[C@H](O)C(=O)NO)S(=O)(=O)Cc3ccncc3)cc2)cc1 |  |
| 5.1 | 7.55 | 6.85 | CCS(=O)(=O)N(C[C@H](O)C(=O)NO)c1ccc(Oc2ccc(C)cc2)cc1 |  |
|  | 7.92 | 7.17 | Cc1ccc(Oc2ccc(N(C[C@@H](O)C(=O)NO)S(C)(=O)=O)cc2)cc1 |  |
| 9.9 |  |  | CS(=O)(=O)N(C[C@H](O)C(=O)NO)c1ccc(Oc2ccc(C(F)(F)F)cc2)cc1 |  |
| 5.8 |  |  | Cc1ccc(Oc2ccc(N(C[C@H](O)C(=O)NO)S(=O)(=O)Cc3cccnc3)cc2)cc1 |  |
